Measurements as given in ChEMBL document CHEMBL5329220, “Discovery of pyrazolopyrimidines that selectively inhibit CSF-1R kinase by iterative design, synthesis and screening against glioblastoma cells” (RSC Med Chem, 2023).
Activity calls are given as the source filed them. The calls are words filed in the database; no cut-off is given here.

Legend:
T98 [1] = experiment: Antiproliferative activity against human T98 cells assessed as reduction in cell viability at 3 to 30 uM incubated for 5 days by PrestoBlue reagent based fluorescence assay; format: functional; conditions: dose 3-30 µM, time 5.0 day
How it was run: (§1)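 U87 (1×10^3/well) and T98 (5×10^2/well) cells in DMEM with 10% FBS and 2 mM L-glutamine, grown 48 h at 37 °C, 5% CO2, then medium replaced. Compounds added from 20× intermediate dilutions at 3, 10 and 30 μM for 5 d, in triplicate; DMSO 0.1% v/v control. PrestoBlue 60–90 min, fluorescence ex 540/em 590 nm. Normalised to untreated cells; 4-parameter logistic fit, minimum constrained to zero.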

T98 [2] = experiment: Antiproliferative activity against human T98 cells assessed as reduction in cell viability incubated for 5 days by PrestoBlue reagent based fluorescence assay; format: functional; conditions: T98, 120 h
How it was run: (§2)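 Cells seeded in DMEM/10% FBS/2 mM L-glutamine (U87 1×10^3, T98 5×10^2 per well), allowed 48 h at 37 °C, then given fresh medium plus compound from 20× intermediate stocks; untreated wells had 0.1% v/v DMSO. After 5 d, PrestoBlue reading (ex 540, em 590 nm, 60–90 min). EC50 from 4-parameter logistic fit of values normalised to untreated cells, bottom fixed at zero.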

U-87 MG [3] = experiment: Antiproliferative activity against human U87 cells assessed as reduction in cell viability incubated at 3 to 30 uM for 5 days by PrestoBlue reagent based fluorescence assay; format: functional; conditions: U-87MG ATCC, dose 3-30 µM, time 5.0 day; how it was run: as §1
E21 [4] = experiment: Antiproliferative activity against human E21 cells assessed as reduction in cell survival incubated for 72 hrs by Hoechst staining based nuclei count assay
U-87 MG [5] = experiment: Antiproliferative activity against human U87 cells assessed as reduction in cell viability incubated for 5 days by PrestoBlue reagent based fluorescence assay; format: functional, U-87MG ATCC; conditions: 120 h; how it was run: as §2
E31 = experiment: Antiproliferative activity against human E31 cells assessed as phenotypic change at 1 to 5 uM incubated for 72 hrs in presence of INK128 by Hoechst 33342/ Alexa Fluor 488 staining based PCA analysis; format: functional, cell-based; conditions: dose 1-5 µM
How it was run: (§3)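 Patient-derived glioma stem cells kept in laminin-coated DMEM/F12 with FGF, EGF, B27 and N2, plated at 500–1500 cells/well on laminin (10 μg mL−1). After overnight attachment, dosed in triplicate with 0.1% DMSO final, 72 h at 37 °C. Live MitoTracker DeepRed (final 300 nM, 30 min), formaldehyde fixation (final 4%), Cell Painting staining and imaging, CellProfiler features, PCA of phenotypic profiles.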

E57 [6] = experiment: Antiproliferative activity against human E57 cells assessed as phenotypic change at 1 to 2.5 uM incubated for 72 hrs in presence of INK128 by Hoechst 33342/ Alexa Fluor 488 staining based PCA analysis; conditions: dose 1-2.5 µM
E57 [7] = experiment: Antiproliferative activity against human E57 cells assessed as reduction in cell viability at 0.01 to 10 uM incubated for 72 hrs by Hoechst staining based nuclei count assay; conditions: dose 0.01-10 µM
E21 [8] = experiment: Antiproliferative activity against human E21 cells assessed as reduction in cell viability at 0.01 to 10 uM incubated for 72 hrs by Hoechst staining based nuclei count assay; conditions: dose 0.01-10 µM
E21 [9] = experiment: Antiproliferative activity against human E21 cells assessed as phenotypic change at 1 to 5 uM incubated for 72 hrs in presence of INK128 by Hoechst 33342/ Alexa Fluor 488 staining based PCA analysis; format: functional, cell-based; conditions: dose 1-5 µM; how it was run: as §3

Compound	Activity (T98 [1])	EC50 (T98 [2]) [µM]	also measured
CNc1ncc2c(C#CCN3CCCC(N(C)C)C3)nn(C3CCCC3)c2n1 (stereo not given)	Active		
CCCNc1ncc2c(C#CCN3CCCC(N(C)C)C3)nn(CC3CCCC3)c2n1 (stereo not given)		< 4	
CN(C)C1CCCN(CC#Cc2nn(CC3CCCC3)c3nc(NC(C)(C)C)ncc23)C1 (stereo not given)		< 4	
CNc1ncc2c(C#CCN3CCCCCC3)nn(CC3CCCC3)c2n1		4.6	
CN(C)C1CCCN(CC#Cc2nn(CC3CCCCC3)c3nc(NC(C)(C)C)ncc23)C1 (stereo not given)	Active		Activity (U-87 MG [3]): Active
CN(C)C1CCCN(CC#Cc2nn(C3CCCC3)c3nc(NC(C)(C)C)ncc23)C1 (stereo not given)	Active		Activity (U-87 MG [3]): Active; Activity (E21 [4]): Dose-Dependent Effect
CNc1ncc2c(C#CCN3CCCC(N(C)C)C3)nn(C3CCCCC3)c2n1 (stereo not given)	Active		
Cn1nnc2c(C(N)=O)ncn2c1=O			Activity (U-87 MG [3]): Active
CNc1ncc2c(C#CCN3CCCC(N(C)C)C3)nn(CC3CCCCC3)c2n1 (stereo not given)	Active		
CNc1ncc2c(C#CCN3CCC(NC(C)=O)CC3)nn(CC3CCCC3)c2n1	Active		
CN(C)C1CCN(CC#Cc2nn(C3CCCCC3)c3nc(NC(C)(C)C)ncc23)C1 (stereo not given)		2.54	EC50 (U-87 MG [5]): 2.71 µM; Activity (E21 [4]): Dose-Dependent Effect
CCOC(=O)C1CCN(CC#Cc2nn(CC3CCCC3)c3nc(NC)ncc23)CC1	Active		
CN(C)C1CCCN(CC#Cc2nn(CC3CCCC3)c3nc(NCc4ccccc4)ncc23)C1 (stereo not given)		< 4	
CNc1ncc2c(C#CCN3CCC(N(C)C)CC3)nn(CC3CCCC3)c2n1		14.8	EC50 (U-87 MG [5]): 15.9 µM
CN(C)C1CCN(CC#Cc2nn(C3CCCC3)c3nc(NCc4ccccc4)ncc23)C1 (stereo not given)		2	Activity (E31): Active; Activity (E57 [6]): Active; Activity (E57 [7]): Active; Activity (E21 [8]): Active; Activity (E21 [9]): Active
CCC(CC)Nc1ncc2c(C#CCN3CCCC(N(C)C)C3)nn(CC3CCCC3)c2n1 (stereo not given)		< 4	Activity (E21 [4]): Dose-Dependent Effect
CCOC(=O)N1CCN(CC#Cc2nn(CC3CCCC3)c3nc(NC)ncc23)CC1	Active		
CN(C)C1CCCN(CC#Cc2nn(C3CCCCC3)c3nc(NC(C)(C)C)ncc23)C1 (stereo not given)	Active		Activity (U-87 MG [3]): Active
CC1CCN(CC#Cc2nn(CC3CCCC3)c3ncnc(N)c23)CC1		< 30	EC50 (U-87 MG [5]): < 30 µM
CNc1ncc2c(C#CCN3CCCC(N(C)C)C3)nn(CC3CCCC3)c2n1 (racemic)		10.8	EC50 (U-87 MG [5]): 5 µM
